# Calls of active or inactive are those of the source. The calls are words filed in the database; no cut-off is given here.
# Assays:
# [1] = Antioxidant activity assessed as ferric reducing antioxidant power at 1 mg/ml by FRAP assay; type: physicochemical
# How it was run: (§1)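 Working reagent was 300 mM acetate buffer (pH 3.6), 10 mM TPTZ in 40 mM HCl and 20 mM FeCl3·6H2O mixed 10:1:1 and warmed to 37 °C. A blank read at 595 nm was taken, then sample was added. After 8 min at room temperature, absorbance was read at 595 nm, in triplicate. FRAP values (μM) came from an FeSO4 standard curve (50–1000 μM) run on each plate.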
# Staphylococcus aureus = assay: Antimicrobial activity against Staphylococcus aureus at 10 ug/disc by disc diffusion assay; type: functional; conditions: read-out: IZ
# Escherichia coli = assay: Antimicrobial activity against Escherichia coli at 10 ug/disc by disc diffusion assay; type: functional; conditions: for zone of inhibition at 10 µg/disc: read-out: IZ
# How it was run: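 Disc diffusion assay, tested alongside S. aureus, B. cereus and P. aeruginosa. Discs loaded at 10 μg each, with a methanol disc as the negative control.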
# Bacillus cereus = assay: Antimicrobial activity against Bacillus cereus at 10 ug/disc by disc diffusion assay; type: functional; conditions: read-out: IZ
# Pseudomonas aeruginosa = assay: Antimicrobial activity against Pseudomonas aeruginosa at 10 ug/disc by disc diffusion assay; type: functional, organism-based
# [2] = Antioxidant activity assessed as ferric reducing antioxidant power at 0.1 mg/ml by FRAP assay; type: physicochemical; how it was run: as §1
compound,measurement,setting,value
CO [METHYL ALCOHOL],Activity,[1],4.7 µM
same,zone of inhibition at 10 µg/disc,Staphylococcus aureus,0 mm
same,zone of inhibition at 10 µg/disc,Escherichia coli,0 mm
same,zone of inhibition at 10 µg/disc,Bacillus cereus,0 mm
same,inhibition zone (IZ),Pseudomonas aeruginosa,inactive
CC1(C)S[C@@H]2[C@H](NC(=O)[C@H](N)c3ccccc3)C(=O)N2[C@H]1C(=O)O [AMPICILLIN],zone of inhibition at 10 µg/disc,Staphylococcus aureus,31 mm
same,zone of inhibition at 10 µg/disc,Escherichia coli,20 mm
same,zone of inhibition at 10 µg/disc,Bacillus cereus,9 mm
same,inhibition zone (IZ),Pseudomonas aeruginosa,inactive
O=C1O[C@H]([C@@H](O)CO)C(O)=C1O [ASCORBIC ACID],Activity,[2],870 µM
CC1(C)CCC[C@]2(C)[C@H]3[C@H](O)c4cc(O)c(O)cc4O[C@@]3(C)CC[C@@H]12 (relative stereo),Activity,[1],2500 µM
same,zone of inhibition at 10 µg/disc,Staphylococcus aureus,4 mm
same,inhibition zone (IZ),Escherichia coli,inactive
same,zone of inhibition at 10 µg/disc,Bacillus cereus,3 mm
same,inhibition zone (IZ),Pseudomonas aeruginosa,inactive
CC1(C)CCC[C@]2(C)[C@H]3C=C4C=C(O)C(=O)C=C4O[C@@]3(C)CC[C@@H]12 [PUUPEHENONE],Activity,[1],2600 µM
same,zone of inhibition at 10 µg/disc,Staphylococcus aureus,4 mm
same,inhibition zone (IZ),Escherichia coli,inactive
same,zone of inhibition at 10 µg/disc,Bacillus cereus,3 mm
same,inhibition zone (IZ),Pseudomonas aeruginosa,inactive

# Reference: ChEMBL document CHEMBL3421551, “Puupehenol, a potent antioxidant antimicrobial meroterpenoid from a Hawaiian deep-water Dactylospongia sp. sponge” (J Nat Prod, 2015)
